HDAC3 inh: HDAC3 deacetylase inhibitors, primary screen, biochemical, fluorescence, cell-free homogeneous; recombinant HDAC3, fluorogenic peptide/trypsin coupled; inhibition, % at 8.3 µM; 0.15% of 320,000 active; in the data active = inhibition above about 26%, passing the limit was not always enough
HKDC1 inhibitor: HKDC1 hexokinase inhibitors, primary screen, biochemical, fluorescence, uHTS | Q2TB90 | recombinant HKDC1, G6PDH/diaphorase resazurin coupled fluorescence | inhibition, % at 20 µM | 0.16% of 340,000 active;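 active = inhibition above about 35% when tested at 20 µM, limit read from the data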;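 also: plate controls were DMSO wells with enzyme for no effect and DMSO wells lacking enzyme for full effect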
Target sequence (Q2TB90 whole entry, looked up): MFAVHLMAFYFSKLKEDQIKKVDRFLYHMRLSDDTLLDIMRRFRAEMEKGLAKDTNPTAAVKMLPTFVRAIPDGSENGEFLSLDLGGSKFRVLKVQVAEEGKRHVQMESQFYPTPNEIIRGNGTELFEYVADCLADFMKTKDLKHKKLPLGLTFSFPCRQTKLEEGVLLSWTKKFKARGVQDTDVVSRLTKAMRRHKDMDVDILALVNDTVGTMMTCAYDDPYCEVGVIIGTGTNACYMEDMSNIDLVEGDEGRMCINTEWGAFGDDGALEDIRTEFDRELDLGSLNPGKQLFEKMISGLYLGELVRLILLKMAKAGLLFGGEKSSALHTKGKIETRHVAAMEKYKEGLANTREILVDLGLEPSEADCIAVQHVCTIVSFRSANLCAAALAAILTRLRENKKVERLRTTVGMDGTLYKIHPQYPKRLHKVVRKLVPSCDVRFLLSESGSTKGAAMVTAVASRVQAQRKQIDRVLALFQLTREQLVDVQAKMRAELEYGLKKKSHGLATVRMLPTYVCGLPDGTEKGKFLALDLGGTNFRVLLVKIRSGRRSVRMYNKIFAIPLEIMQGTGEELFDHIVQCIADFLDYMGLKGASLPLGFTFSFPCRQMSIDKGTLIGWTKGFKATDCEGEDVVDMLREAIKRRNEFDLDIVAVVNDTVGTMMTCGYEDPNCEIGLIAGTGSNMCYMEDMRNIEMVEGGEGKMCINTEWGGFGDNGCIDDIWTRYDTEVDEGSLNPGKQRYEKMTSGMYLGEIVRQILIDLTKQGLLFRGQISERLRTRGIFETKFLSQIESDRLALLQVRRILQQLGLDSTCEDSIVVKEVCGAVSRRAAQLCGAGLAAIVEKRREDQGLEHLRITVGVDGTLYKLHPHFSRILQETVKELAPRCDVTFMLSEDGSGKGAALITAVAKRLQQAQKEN
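Assay system: recombinant HKDC1 hexokinase; detection: coupled resazurin fluorescence, excitation 525 nm, emission 613 nm; benchmarks: DMSO-plus-enzyme-mix negative control, buffer-substituted positive control; compound dosing: single 20 µM dose; schedule: 90 min at room temperature in dark; also added: glucose plus 1 mM ATP as hexokinase substrates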
AI-2 QS modul: Vibrio harveyi AI-2 quorum sensing modulators, primary screen, JMH597 strain, luminescence/OD600 ratio; Vibrio harveyi JMH597 AI-2 luminescence/OD600 ratio, 9 h; active compounds read low; strain lacks LuxN and CqsS sensors; 0 = neutral-control median; activity change, % at 7.5 µM; 0.4% of 300,000 active; in the data active = activity change below about -75%, passing the limit was not always enough;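 also: luminescence divided by OD600 gain over 9 h not by final OD600 alone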
ATG4B inh: ATG4B protease inhibitors, primary screen, biochemical, fluorescence, uHTS; Cysteine protease ATG4B (Homo sapiens), Q9Y4P1; ATG4B cleavage of LC3-PLA2, NBD-HPC fluorescence, 1 h; inhibition, % at 8.33 µM; 0.51% of 340,000 active; AID 504462, 2011; in the data active = inhibition above about 40%
Bfl-1 A1 inh: caspase 3/7 activation in MEF A1-2A-BIM cells, primary screen, A1 inhibitor project, cell-based, luminescence, HTS; AID 2462, 2010; 0.066% of 330,000 active; Caspase-Glo 3/7 luminescence, 3 h; percent of clofoctol response, vehicle zero; caspase activation, % (test concentration not listed);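 active = over half of replicate activation scores above 10%, or exactly half above 10 with the replicate mean above 10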
LANA-H2A inh: blockers of LANA interaction with H2A/H2B – biochemical, FP readout, HTS, primary screen. inhibition, % (test concentration not listed). cell-free LANA-H2A/H2B peptide, fluorescence polarization. AID 2629, 2010. Protein LANA1 (Human herpesvirus 8 type P (isolate GK18)), Q9QR71. 0.6% of 320,000 active; in the data active = inhibition mostly above about 10%, no sharp cut-off; inactive = mostly below about 6.7%
ATG4B confirm: ATG4B protease inhibitors, retest, confirmation, biochemical, fluorescence, single concentration. shares compounds with ATG4B inh. AID 504757, 2011. 92% of 320 active. ATG4B protease fluorescent substrate cleavage assay. inhibition, % at 8.33 µM; in the data active = inhibition above about 39%
PLA2 ctr: PLA2 enzyme inhibition, counter-screen for ATG4B inhibitor project, biochemical, single concentration, uHTS hits; shares compounds with ATG4B inh; purified PLA2, NBD-C6-HPC fluorescence, 45 min; inhibition, % at 8.33 µM; 66% of 1,600 active; in the data active = inhibition above about 50%
Numbers without * were called inactive; ? = inconclusive; . = no result given. Most compounds without a hit are left out; they make up all but 1.8% or so of the library.

SMILES | HDAC3 inh | HKDC1 inhibitor | AI-2 QS modul | ATG4B inh | Bfl-1 A1 inh | LANA-H2A inh | PLA2 ctr | others
O=C(NN(c1ccccc1)c1ccccc1)c1ccccc1F | -1.7 | 4.7 | 24.0 | 1.7 | -0.1 | -2.1 | .
CC(COc1ccccc1)OC(=O)Nc1ccccc1 (stereo not given) | . | -3.4 | . | -4.8 | . | . | .
O=C1/C(=C\c2cc(Cl)c(O)c(Cl)c2)SC(=S)N1Cc1ccccc1 | 10.3 | 5.6 | -3.8 | 44.5* | -0.1 | -17.1 | 60.4*
CN1CCN(CC(=O)Nc2ccc([N+](=O)[O-])cc2Br)CC1 | 8.9 | -7.0 | 5.2 | -2.1 | -0.1 | -0.7 | .
O=C(Nc1nc(-c2cccs2)c(-c2cccs2)s1)C1CCCC1 | . | -5.8 | 5.9 | 50.0* | . | . | 60.2*
COc1ccc(NC(=O)CCCOc2ccc(Cl)c(C)c2)cc1S(=O)(=O)N1CCOCC1 | 9.6 | 4.3 | . | -18.8 | 1.0 | -3.6 | .
CC(C)C[C@@H](CN)NC(=O)c1nc[nH]c1C(=O)N[C@@H](C)C(=O)CNC[C@H](C)NC(=O)c1nc[nH]c1C(=O)N[C@@H](Cc1ccccc1)C(=O)O | . | -5.6 | . | -7.7 | . | . | .
O=C(Nc1ccc(-c2cn3ccsc3n2)cc1)C1CC1 | 3.5 | -2.2 | 15.8 | 1.6 | 0.3 | -3.2 | .
CCCCCC(=O)Nc1ccccc1N1CCN(c2ccccc2)CC1 | 1.4 | 6.4 | 25.0 | 41.3* | 0.7 | -5.7 | 43.8 | ATG4B confirm=51.1*
C/C(=N/NC(=O)c1cc2ccccc2cc1O)C1C(=O)c2ccccc2C1=O | 0.5 | 16.8 | 6.9 | 48.9* | -4.3 | -4.5 | 26.5 | ATG4B confirm=72.8*
C[C@H](CCC(=O)OCc1cn(CC(=O)c2ccc(O)cc2)nn1)C1CC[C@H]2[C@@H]3CC[C@@H]4C[C@H](O)CC[C@]4(C)[C@H]3C[C@H](O)[C@]12C (stereo not given in full) | . | 1.6 | . | -29.4 | . | . | .
CCCCC(=O)Nc1nnc(S(=O)(=O)N2CCCCCC2)s1 | -6.9 | -6.6 | 2.6 | 0.5 | 1.1 | -3.0 | .
S=C(NCc1ccccc1)NCc1cccc(Cl)c1 | 3.9 | 4.7 | -24.8 | 63.9* | -0.5 | -0.2 | 77.6*
O=[N+]([O-])c1ccc(S(=O)(=O)NN=Cc2ccc(Cl)c(Cl)c2)cc1 | . | 0.1 | . | 2.9 | . | . | .
CCOC(=O)c1ccc(NC(=O)CN2C(=O)CSCC2=O)cc1 | 0.4 | -0.2 | -72.5 | 3.3 | -0.2 | -9.2 | .
Cc1c(C(=O)Nc2ccc(-c3nnc4n3CCCCC4)cc2)oc2c1ccc1ccccc12 | -2.4 | 0.7 | 18.1 | 45.2* | 0.0 | 3.8 | 59.7*
O=C(/C=C/c1ccc(Cl)cc1Cl)N1CCN(c2ccccc2[N+](=O)[O-])CC1 | 9.6 | -6.1 | 13.1 | 53.2* | 0.5 | -6.6 | 60.0*
O=C(CCSCc1cccc(Cl)c1)NCCC1=CCCCC1 | 14.2 | -5.9 | 11.7 | 46.4* | 0.0 | -1.3 | 25.0
Cc1ccc(/C=N/Nc2cc(C)nc(NCc3ccccc3)n2)cc1 | 16.2 | -0.2 | -31.1 | 64.0* | -0.3 | -0.8 | 77.4*
O=C(CCN1C(=O)/C(=C/c2ccccc2Cl)SC1=S)Nc1ccccc1C(=O)O | -3.2 | 15.8 | 104.8 | 58.0* | -3.0 | -5.7 | 51.3*
CCc1nc(N2CCN(S(C)(=O)=O)CC2)c2c3c(sc2n1)CCCC3 | ? | 0.0 | 5.1 | 46.9* | 0.3 | 5.7 | 49.5
O=C(NCc1cccc(C(F)(F)F)c1)c1cc(Cl)cc(Cl)c1 | -2.3 | -2.7 | 23.4 | 51.7* | -0.4 | 1.0 | 42.2 | ATG4B confirm=60.3*
Cc1occc1-c1nnc(SC(C)C(=O)Nc2ccccc2F)o1 (stereo not given) | . | -2.6 | . | 1.5 | . | . | .
CCc1ccc(C(=O)NNC(=O)CCC2CCCCC2)cc1 | 4.8 | 4.1 | 15.3 | -8.4 | -0.3 | -0.4 | .
Cc1ccc(-c2cc(-c3ccccc3[N+](=O)[O-])[nH]n2)c(O)c1 | 7.7 | 3.1 | 15.7 | 60.6* | 0.0 | 5.4 | 75.0*
SMILES | HDAC3 inh | HKDC1 inhibitor | AI-2 QS modul | ATG4B inh | Bfl-1 A1 inh | LANA-H2A inh | PLA2 ctr | others
O=C(COc1cc(F)ccc1[N+](=O)[O-])Nc1cc(S(=O)(=O)N2CCCC2)ccc1Cl | . | 6.1 | . | -11.0 | . | . | .
CCCCC(=O)Nc1ccccc1N1CCOCC1 | -2.3 | -0.1 | 13.6 | -2.7 | -0.2 | 0.9 | .
CC(=O)N1c2c(cc(Br)cc2S(=O)(=O)N2CCCCC2)CC1C (stereo not given) | 4.6 | 3.2 | 13.2 | -5.0 | 0.2 | 0.4 | .
O=C(COC(=O)C1CCC1)Nc1ccc(Oc2ccccc2)cc1 | 2.7 | 0.7 | -7.2 | 3.2 | -0.7 | 1.3 | .
NC(=O)c1cc(NC(=O)CCc2nc3ccccc3s2)cc(C(N)=O)c1 | -1.3 | -2.4 | 16.5 | 10.6 | -0.3 | 4.0 | .
O=C(Nc1cccc(-c2cn3c(n2)SCC3)c1)c1ccc(Br)o1 | 0.2 | -0.1 | 9.3 | -10.4 | -0.7 | 1.1 | .
S=C(NCc1ccccc1)NCc1cccc(CNC(=S)NCc2ccccc2)c1 | -2.1 | -9.9 | 11.2 | 68.0* | -1.2 | 10.0 | 77.2*
CCCCOc1ccc(-c2cn3ccccc3n2)cc1[N+](=O)[O-] | 5.1 | -2.1 | 24.5 | 44.6* | -6.6 | 7.1 | 48.1
Cc1cc(Nc2ccc(Cl)cc2)nc(NCc2ccccc2)n1 | 2.2 | -6.1 | ? | 44.3* | 0.7 | 0.2 | 37.9 | ATG4B confirm=69.1*
CCn1c(O)c(/C=C2\C=Nc3ccccc32)sc1=Nc1ccccc1 | 2.0 | -5.0 | 4.3 | 42.8* | -0.5 | -1.2 | 29.3
Cc1cc(N/N=C/c2ccc(F)cc2)nc(NCc2ccccc2)n1 | 22.9 | 4.0 | 18.3 | 71.0* | -4.1 | 4.0 | 63.6*
Cc1nnc(SCC(=O)N2CCN(c3ccccc3F)CC2)n1C1CC1 | . | -5.4 | . | 3.8 | . | . | .
Cc1ccc(NC(=O)CSc2nc3nc(C)c(Br)cc3[nH]2)cc1F | -2.9 | -1.1 | 21.0 | 1.7 | 3.2 | 6.3 | .

Screens: PubChem, several laboratories
